Results on one compound are retold here after ChEMBL document CHEMBL4808215, “Discovery of Selective Small-Molecule Inhibitors for the ENL YEATS Domain” (J Med Chem, 2021).

Calls of active or inactive are those of the source. The calls are words filed in the database; no cut-off is given here.

In assay [1] the target is T1, Protein AF-9 (Homo sapiens) (UniProt P42568).
T1 sequence (whole entry): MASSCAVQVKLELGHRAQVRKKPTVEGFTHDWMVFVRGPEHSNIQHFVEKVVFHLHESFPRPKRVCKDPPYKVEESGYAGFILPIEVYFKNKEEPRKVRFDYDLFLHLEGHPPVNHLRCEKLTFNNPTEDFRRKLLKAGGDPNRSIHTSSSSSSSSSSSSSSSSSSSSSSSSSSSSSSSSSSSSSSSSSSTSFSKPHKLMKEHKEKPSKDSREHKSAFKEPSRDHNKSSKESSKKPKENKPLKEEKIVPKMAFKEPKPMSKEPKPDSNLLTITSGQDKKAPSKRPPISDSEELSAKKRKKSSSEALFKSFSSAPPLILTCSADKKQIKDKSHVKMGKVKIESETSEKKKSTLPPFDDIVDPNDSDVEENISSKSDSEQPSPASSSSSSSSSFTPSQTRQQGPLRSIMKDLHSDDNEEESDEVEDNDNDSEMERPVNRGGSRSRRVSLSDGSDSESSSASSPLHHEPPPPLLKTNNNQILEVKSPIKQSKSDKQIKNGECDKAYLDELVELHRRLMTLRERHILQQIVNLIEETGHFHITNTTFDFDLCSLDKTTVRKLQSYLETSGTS
Nature of the assay: Inhibition of human His-AF9 YEATS domain and biotinylated H3K9ac peptide interaction at 20 uM by AlphaScreen assay.

The target in assay [2] is T2, YEATS domain-containing protein 2 (Homo sapiens, UniProt Q9ULM3).
T2 sequence (Q9ULM3 whole entry): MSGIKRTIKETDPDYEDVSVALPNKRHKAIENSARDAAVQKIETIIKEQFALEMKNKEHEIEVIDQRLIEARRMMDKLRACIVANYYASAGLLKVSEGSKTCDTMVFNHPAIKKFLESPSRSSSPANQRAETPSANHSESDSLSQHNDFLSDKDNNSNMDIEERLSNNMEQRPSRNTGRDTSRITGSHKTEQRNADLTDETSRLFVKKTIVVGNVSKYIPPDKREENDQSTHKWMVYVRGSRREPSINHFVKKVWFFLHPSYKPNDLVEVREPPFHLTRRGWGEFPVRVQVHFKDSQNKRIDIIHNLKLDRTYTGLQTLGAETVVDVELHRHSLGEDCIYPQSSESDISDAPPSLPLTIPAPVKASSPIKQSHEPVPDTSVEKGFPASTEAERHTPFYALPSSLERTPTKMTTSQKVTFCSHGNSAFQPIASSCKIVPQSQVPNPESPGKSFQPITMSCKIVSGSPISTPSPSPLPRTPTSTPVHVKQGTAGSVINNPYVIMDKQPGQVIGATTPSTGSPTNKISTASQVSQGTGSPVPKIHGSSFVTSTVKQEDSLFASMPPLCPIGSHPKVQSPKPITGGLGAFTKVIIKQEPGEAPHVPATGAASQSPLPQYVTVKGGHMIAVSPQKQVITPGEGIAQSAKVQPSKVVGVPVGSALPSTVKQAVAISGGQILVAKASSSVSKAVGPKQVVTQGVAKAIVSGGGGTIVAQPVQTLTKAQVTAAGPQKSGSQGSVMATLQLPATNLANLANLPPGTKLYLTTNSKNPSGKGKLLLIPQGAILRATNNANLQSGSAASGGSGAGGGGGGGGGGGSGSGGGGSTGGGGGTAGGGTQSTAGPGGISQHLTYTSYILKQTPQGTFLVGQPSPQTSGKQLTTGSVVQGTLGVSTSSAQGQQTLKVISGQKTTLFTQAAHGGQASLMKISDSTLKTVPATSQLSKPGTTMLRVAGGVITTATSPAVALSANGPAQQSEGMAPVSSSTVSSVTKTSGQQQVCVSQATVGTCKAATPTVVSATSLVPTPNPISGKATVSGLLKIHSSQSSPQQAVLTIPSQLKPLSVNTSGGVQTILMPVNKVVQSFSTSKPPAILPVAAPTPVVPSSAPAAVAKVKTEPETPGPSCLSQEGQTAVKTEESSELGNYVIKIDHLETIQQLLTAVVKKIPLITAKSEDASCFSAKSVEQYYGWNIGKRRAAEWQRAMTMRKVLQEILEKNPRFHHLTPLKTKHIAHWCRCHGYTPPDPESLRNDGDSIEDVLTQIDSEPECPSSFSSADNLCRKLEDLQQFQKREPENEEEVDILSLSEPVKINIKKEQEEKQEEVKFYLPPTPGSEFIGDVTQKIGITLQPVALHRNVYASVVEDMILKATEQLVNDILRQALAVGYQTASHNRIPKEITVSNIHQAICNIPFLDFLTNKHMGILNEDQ
Put plainly: Inhibition of human His-YEATS2 YEATS domain and biotinylated […] peptide interaction by AlphaScreen assay. The method, boiled down:
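His-tagged YEATS domains were expressed in E. coli Rosetta-2 (DE3) pLysS and purified on Ni-NTA. Partners were biotinylated peptide on streptavidin donor and Ni2+-chelate acceptor beads: AF9 30 nM with H3K9ac, GAS41 100 nM with H3K27ac, YEATS2 100 nM with H3K27cr. Peptides at 30 nM, buffer 50 mM HEPES pH 7.4, 100 mM NaCl, 0.1% BSA, 0.05% CHAPS. Thirteen-point 3-fold series from 54 μM to 0.1 nM, 4–6 replicates, signal normalised to no-compound control, four-parameter fit.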
Background: Bead proximity is the source of the signal in Alpha formats.

Assay [3] concerns the target T3, YEATS domain-containing protein 2 (Homo sapiens) (UniProt Q9ULM3).
T3 sequence (whole entry): T2 sequence (Q9ULM3 whole entry)
Nature of the assay: Inhibition of human His-YEATS2 YEATS domain and biotinylated […] peptide interaction at 20 uM by AlphaScreen assay.

The next assay deals with T4, Protein ENL (Homo sapiens, UniProt Q03111).
T4 sequence (Q03111 whole entry): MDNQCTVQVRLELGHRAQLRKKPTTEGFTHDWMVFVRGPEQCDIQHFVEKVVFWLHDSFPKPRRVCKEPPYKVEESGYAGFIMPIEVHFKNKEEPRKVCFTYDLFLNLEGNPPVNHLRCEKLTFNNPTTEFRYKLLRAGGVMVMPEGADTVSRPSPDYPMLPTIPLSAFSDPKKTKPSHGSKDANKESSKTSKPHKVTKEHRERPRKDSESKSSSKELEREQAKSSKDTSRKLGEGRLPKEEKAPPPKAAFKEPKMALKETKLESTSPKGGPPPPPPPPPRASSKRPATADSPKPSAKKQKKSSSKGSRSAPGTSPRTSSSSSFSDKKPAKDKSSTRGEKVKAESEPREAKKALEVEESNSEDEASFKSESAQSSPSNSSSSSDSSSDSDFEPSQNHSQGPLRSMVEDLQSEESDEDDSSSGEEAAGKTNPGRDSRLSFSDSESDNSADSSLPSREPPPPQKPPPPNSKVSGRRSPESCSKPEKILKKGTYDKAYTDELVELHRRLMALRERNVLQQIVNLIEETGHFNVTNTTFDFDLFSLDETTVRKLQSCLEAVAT
Nature of the assay: Inhibition of human His-ENL YEATS domain and biotinylated H3K9ac peptide interaction by AlphaScreen assay.

Assay [4] concerns the target YEATS domain-containing protein 4 (Homo sapiens, UniProt O95619). Put plainly: Inhibition of human His-GAS41 YEATS domain and biotinylated H3K27ac peptide interaction at 20 uM by AlphaScreen assay.

YEATS domain-containing protein 4, sequence (O95619 whole entry, the tested form may be a part): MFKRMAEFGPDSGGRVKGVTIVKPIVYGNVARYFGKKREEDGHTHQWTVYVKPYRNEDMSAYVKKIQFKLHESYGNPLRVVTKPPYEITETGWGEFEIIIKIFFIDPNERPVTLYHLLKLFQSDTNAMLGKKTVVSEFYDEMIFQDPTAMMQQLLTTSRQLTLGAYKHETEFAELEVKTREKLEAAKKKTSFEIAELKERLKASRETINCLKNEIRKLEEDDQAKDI

With `CN(C)Cc1ccc(CNC(=O)c2ccc3nncn3c2)cc1`, the inhibition result in assay [1], in assay [3] and in assay [4] was “Active” each time. Besides, the 50% inhibitory concentration (IC50) in assay [2] is over 54000 nM; against Protein ENL, 621 nM.

By IC50 is commonly meant the concentration that inhibits the measured activity by half. Read a low IC50 as greater potency in that assay.
